Measured values from ChEMBL document CHEMBL4138102, “Design, synthesis and evaluation of azaacridine derivatives as dual-target EGFR and Src kinase inhibitors for antitumor treatment” (Eur J Med Chem, 2017).

Columns and labels:
K562 [1] = assay: Antiproliferative activity against human K562 cells after 48 hrs by MTT assay; assay type: functional, cell-based; conditions: K562, 48 h
How it was run: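 K562 at 7×10⁵ cells mL^-1 seeded and held 12 h at 37 °C, 5% CO₂. Compound added in triplicate per concentration for 48 h. MTT (5 mg mL^-1 solution) added for 4 h at 37 °C, formazan dissolved in DMSO, absorbance read at 490 nm; IC₅₀ derived.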

A549 [2] = assay: Antiproliferative activity against human A549 cells after 48 hrs by MTT assay; assay type: functional, cell-based; conditions: A549, 48 h
How it was run: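 A549 seeded at 5-7 × 10³ cells per well and incubated overnight at 37 °C, 5% CO₂. Medium then replaced with fresh medium holding graded compound concentrations or equal DMSO, 48 h. MTT (5 mg mL^-1 solution) added for 4 h, formazan dissolved in DMSO, absorbance read at 490 nm; IC₅₀ derived.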

[3] = target: Epidermal growth factor receptor (Homo sapiens) (UniProt P00533); assay: Inhibition of EGFR (unknown origin) at 10 uM after 15 mins by luminescence assay relative to control
Epidermal growth factor receptor (Homo sapiens), sequence (P00533 whole entry): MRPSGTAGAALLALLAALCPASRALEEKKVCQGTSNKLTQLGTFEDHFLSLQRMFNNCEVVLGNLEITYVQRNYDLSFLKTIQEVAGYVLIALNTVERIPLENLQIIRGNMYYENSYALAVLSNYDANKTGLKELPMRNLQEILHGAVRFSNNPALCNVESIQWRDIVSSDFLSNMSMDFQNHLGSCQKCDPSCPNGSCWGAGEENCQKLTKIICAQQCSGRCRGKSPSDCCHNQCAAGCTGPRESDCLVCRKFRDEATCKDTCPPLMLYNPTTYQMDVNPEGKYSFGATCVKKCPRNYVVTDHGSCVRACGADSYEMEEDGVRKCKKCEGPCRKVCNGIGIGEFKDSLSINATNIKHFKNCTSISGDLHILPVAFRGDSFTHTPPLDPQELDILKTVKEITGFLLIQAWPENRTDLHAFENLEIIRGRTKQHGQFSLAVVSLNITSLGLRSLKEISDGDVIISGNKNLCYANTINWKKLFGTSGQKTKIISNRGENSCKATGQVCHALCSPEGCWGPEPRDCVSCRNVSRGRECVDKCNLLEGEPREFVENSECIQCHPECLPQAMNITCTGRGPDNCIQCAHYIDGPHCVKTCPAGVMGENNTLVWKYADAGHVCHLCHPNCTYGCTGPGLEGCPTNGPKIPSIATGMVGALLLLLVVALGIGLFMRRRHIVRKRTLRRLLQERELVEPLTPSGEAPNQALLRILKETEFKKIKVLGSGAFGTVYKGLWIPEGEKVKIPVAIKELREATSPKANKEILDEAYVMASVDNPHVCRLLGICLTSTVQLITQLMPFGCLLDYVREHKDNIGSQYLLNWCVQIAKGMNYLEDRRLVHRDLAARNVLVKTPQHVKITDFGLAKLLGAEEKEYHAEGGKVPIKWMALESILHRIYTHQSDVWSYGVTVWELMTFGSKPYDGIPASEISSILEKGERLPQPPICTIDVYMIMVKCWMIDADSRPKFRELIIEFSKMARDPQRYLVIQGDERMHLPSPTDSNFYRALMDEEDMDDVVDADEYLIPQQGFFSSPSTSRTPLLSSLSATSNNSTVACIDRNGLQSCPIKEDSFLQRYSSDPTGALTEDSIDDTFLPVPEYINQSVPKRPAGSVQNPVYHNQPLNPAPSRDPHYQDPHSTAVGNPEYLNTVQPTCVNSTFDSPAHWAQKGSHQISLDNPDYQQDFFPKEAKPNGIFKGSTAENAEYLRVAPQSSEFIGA
How it was run: (§1)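 Contract HTRF-format assay: enzyme, substrate, ATP and compound mixed in 50 mM HEPES/NaOH pH 7.0, 0.02% NaN₃, 0.01% BSA, 0.1 mM orthovanadate, 5 mM MgCl₂, 1 mM DTT. Incubated 15 min at room temperature with compound in 2.5% DMSO. Streptavidin-XL665 and TK antibody europium cryptate added in KF/EDTA buffer; signal read on EnVision; % inhibition computed.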

K562 [4] = assay: Induction of apoptosis in human K562 cells assessed as necrotic cells at 1 uM after 48 hrs by Annexin V-FITC/propidium iodide based flow cytometric analysis (reference value: 0.22%); assay type: functional
A549 [5] = assay: Downregulation of SRC protein expression in human A549 cells after 48 hrs by Western blot analysis; assay type: functional, cell-based
How it was run: (§2)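 Cells exposed to 0, 0.1, 0.5 and 2.5 µM for 48 h, then lysed and protein quantified. Equal protein loads run on 10% SDS-PAGE, transferred to PVDF and probed for EGFR, p-EGFR, Src and p-Src with HRP secondaries and luminescence detection. Band density expressed as percentage of β-actin.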

K562 [6] = assay: Induction of apoptosis in human K562 cells after 48 hrs by Annexin V-FITC/propidium iodide based flow cytometric analysis; assay type: functional, cell-based
K562 [7] = assay: Induction of apoptosis in human K562 cells assessed as late apoptotic cells at 0.01 uM after 48 hrs by Annexin V-FITC/propidium iodide based flow cytometric analysis (reference value: 2.49%); assay type: functional
K562 [8] = assay: Induction of apoptosis in human K562 cells assessed as necrotic cells at 0.1 uM after 48 hrs by Annexin V-FITC/propidium iodide based flow cytometric analysis (reference value: 0.22%); assay type: functional
A549 [9] = assay: Downregulation of EGFR protein expression in human A549 cells by measuring EGFR level up to 2.5 uM after 48 hrs by Western blot analysis (reference value: 48.02%); assay type: functional; how it was run: as §2
K562 [10] = assay: Induction of apoptosis in human K562 cells assessed as early apoptotic cells at 0.1 uM after 48 hrs by Annexin V-FITC/propidium iodide based flow cytometric analysis (reference value: 4.68%); assay type: functional
K562 [11] = assay: Induction of apoptosis in human K562 cells assessed as necrotic cells at 0.01 uM after 48 hrs by Annexin V-FITC/propidium iodide based flow cytometric analysis (reference value: 0.22%); assay type: functional
K562 [12] = assay: Induction of apoptosis in human K562 cells assessed as early apoptotic cells at 1 uM after 48 hrs by Annexin V-FITC/propidium iodide based flow cytometric analysis (reference value: 4.68%); assay type: functional
[13] = target: Proto-oncogene tyrosine-protein kinase Src (Homo sapiens) (UniProt P12931); assay: Inhibition of SRC phosphorylation in human A549 cells after 48 hrs by Western blot analysis; assay type: cell-based; how it was run: as §2
Proto-oncogene tyrosine-protein kinase Src (Homo sapiens), sequence (P12931 2-536 limits assumed): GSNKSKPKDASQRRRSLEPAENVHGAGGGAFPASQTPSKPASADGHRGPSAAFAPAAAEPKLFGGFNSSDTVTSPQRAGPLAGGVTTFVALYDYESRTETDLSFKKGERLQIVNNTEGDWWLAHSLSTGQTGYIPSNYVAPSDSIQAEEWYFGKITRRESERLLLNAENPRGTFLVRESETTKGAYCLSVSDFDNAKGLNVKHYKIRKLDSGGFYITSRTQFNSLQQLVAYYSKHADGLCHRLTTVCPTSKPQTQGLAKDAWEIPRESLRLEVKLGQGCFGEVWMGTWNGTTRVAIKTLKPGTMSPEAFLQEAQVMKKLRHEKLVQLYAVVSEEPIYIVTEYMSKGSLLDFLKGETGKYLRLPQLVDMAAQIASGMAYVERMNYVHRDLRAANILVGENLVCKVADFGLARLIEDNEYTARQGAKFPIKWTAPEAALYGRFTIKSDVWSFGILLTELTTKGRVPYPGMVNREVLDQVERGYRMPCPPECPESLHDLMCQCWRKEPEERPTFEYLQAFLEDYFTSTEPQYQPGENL

A549 [14] = assay: Downregulation of EGFR protein expression in human A549 cells after 48 hrs by Western blot analysis; assay type: functional, cell-based; how it was run: as §2
K562 [15] = assay: Induction of apoptosis in human K562 cells assessed as late apoptotic cells at 0.1 uM after 48 hrs by Annexin V-FITC/propidium iodide based flow cytometric analysis (reference value: 2.49%); assay type: functional
Calf thymus DNA [16] = assay: Binding affinity to calf thymus DNA by UV-visible absorption spectral analysis; assay type: nucleic-acid assay; conditions: Bos taurus
K562 [17] = assay: Induction of apoptosis in human K562 cells assessed as early apoptotic cells at 0.01 uM after 48 hrs by Annexin V-FITC/propidium iodide based flow cytometric analysis (reference value: 4.68%); assay type: functional
Calf thymus DNA [18] = assay: Binding affinity to calf thymus DNA by fluorescence titration method; assay type: nucleic-acid assay; conditions: Bos taurus
[19] = target: Epidermal growth factor receptor (Homo sapiens) (UniProt P00533); assay: Inhibition of EGFR phosphorylation in human A549 cells after 48 hrs by Western blot analysis; assay type: cell-based; how it was run: as §2
[20] = target: Proto-oncogene tyrosine-protein kinase Src (Homo sapiens) (UniProt P12931); assay: Inhibition of SRC (unknown origin) at 1 uM after 15 mins by luminescence assay relative to control; how it was run: as §1
A549 [21] = assay: Antiinvasive activity in human A549 cells at 1 uM preincubated for 6 hrs followed by cell seeding on the inserts to reach confluence for 12 hrs measured after 24 hrs by trypan blue staining-based bright-field light microscopic analysis relative to control; assay type: functional
How it was run: (§3)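 A549 cells pretreated with compound for 6 h, seeded on fibronectin-coated 8 µm pore invasion inserts to reach confluence over 12 h, then cultured another 24 h with drug. Cells fixed in 4% formaldehyde, non-invading cells swabbed off, invaders stained with 0.08% trypan blue for 15 min. Five random bright-field views counted; mean ± SEM of five experiments versus control.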

K562 [22] = assay: Induction of apoptosis in human K562 cells assessed as late apoptotic cells at 1 uM after 48 hrs by Annexin V-FITC/propidium iodide based flow cytometric analysis (reference value: 2.49%); assay type: functional
A549 [23] = assay: Antiinvasive activity in human A549 cells at 0.1 uM preincubated for 6 hrs followed by cell seeding on the inserts to reach confluence for 12 hrs measured after 24 hrs by trypan blue staining-based bright-field light microscopic analysis relative to control; assay type: functional; how it was run: as §3
[24] = target: Epidermal growth factor receptor (Homo sapiens) (UniProt P00533); assay: Inhibition of EGFR phosphorylation in human A549 cells by measuring EGFR phosphorylated protein level up to 2.5 uM after 48 hrs by Western blot analysis (reference value: 50.21%); assay type: cell-based; set-up: scale not given: the % may be the effect or the level left; how it was run: as §2
[25] = target: Epidermal growth factor receptor (Homo sapiens) (UniProt P00533); assay: Inhibition of EGFR (unknown origin) at 1 uM after 15 mins by luminescence assay relative to control; how it was run: as §1

Work on Cc1cccc(C(=O)Nc2ccc(Nc3ncnc4c3Cc3ccccc3N4)cc2)c1 yielded an IC50 (K562 [1]) of 3.62 µM, an IC50 (A549 [2]) of 24.8 µM and an inhibition [3] of 51.1%.
For O=C(Nc1ccc(Nc2ncnc3c2Cc2ccccc2N3)cc1)Nc1cccc(Cl)c1, the IC50 (K562 [1]) was 3.08 µM, the IC50 (A549 [2]) was 17.9 µM and the inhibition [3] was 42.1%.
For O=C(Nc1ccc(Nc2ncnc3c2Cc2ccccc2N3)cc1)c1cccc(F)c1, the Activity (K562 [4]) was 0.77%, the Activity (A549 [5]) was “Dose-dependent effect” and the Activity (K562 [6]) was “Dose-dependent effect”. The Activity (K562 [7]) was 3.06%, the Activity (K562 [8]) was 1.06% and the Activity (A549 [9]) was 3.03%. For the same molecule, the Activity (K562 [10]) was 18.82%, the IC50 (K562 [1]) was 0.22 µM and the Activity (K562 [11]) was 0.17%. For the same molecule, the IC50 (A549 [2]) was 0.253 µM, the Activity (K562 [12]) was 4.19% and the inhibition [13] was “Dose-dependent effect”. For the same molecule, the Activity (A549 [14]) was “Dose-dependent effect”, the Activity (K562 [15]) was 27.11% and the Kb (Calf thymus DNA [16]) was 4.16 ×10³ /M. The Activity (K562 [17]) was 11.14%, the K (Calf thymus DNA [18]) was 973 M⁻¹ and the inhibition [19] was “Dose-dependent effect”. The inhibition [3] was 33.1 to 33.5%, the inhibition [20] was 72.1% and the inhibition at 1 µM (A549 [21]) was 82.8%. The Activity (K562 [22]) was 45.15%, the inhibition at 0.1 µM (A549 [23]) was 52.5% and the Activity [24] was 3.11%.
Molecule O=C(Nc1cccc(Nc2ncnc3c2Cc2ccccc2N3)c1)c1ccccc1 has an IC50 (K562 [1]) of 3.11 µM, an IC50 (A549 [2]) of 18.3 µM and an inhibition [3] of 30.7%.
Molecule O=C(Nc1cccc(Nc2ncnc3c2Cc2ccccc2N3)c1)c1cccc(C(F)(F)F)c1 has an IC50 (K562 [1]) of 1.89 µM, an IC50 (A549 [2]) of 9.58 µM and an inhibition [3] of 16.3%.
Cc1cccc(C(=O)Nc2cccc(Nc3ncnc4c3Cc3ccccc3N4)c2)c1 was tested, and the IC50 (K562 [1]) was 4.9 µM, the IC50 (A549 [2]) was over 25 µM and the inhibition [3] was 53%.
For O=C(Nc1ccc(Nc2ncnc3c2Cc2ccccc2N3)cc1)c1ccccc1, the IC50 (K562 [1]) was 2.52 µM, the IC50 (A549 [2]) was 14.3 µM and the inhibition [3] was 12.6%.
Cc1cccc(NC(=O)Nc2ccc(Nc3ncnc4c3Cc3ccccc3N4)cc2)c1 showed an IC50 (K562 [1]) of 6.97 µM, an IC50 (A549 [2]) of over 25 µM and an inhibition [3] of 65.4%.
COc1ccc2c(Nc3ccc(NC(=O)Nc4ccccc4)cc3)c3ccccc3nc2c1 showed an IC50 (A549 [2]) of 9.03 µM and an inhibition [3] of 21.4%.
In the case of O=C(Nc1ccc(Nc2ncnc3c2Cc2ccccc2N3)cc1)Nc1cccc(F)c1, the IC50 (K562 [1]) is reported as 3.14 µM, the IC50 (A549 [2]) is reported as 6.82 µM and the inhibition [3] is reported as 55.4%.
Molecule COc1cccc(C(=O)Nc2cccc(Nc3ncnc4c3Cc3ccccc3N4)c2)c1 has an IC50 (K562 [1]) of 3.08 µM, an IC50 (A549 [2]) of 13.5 µM and an inhibition [3] of 31.9%.
Molecule O=C(Nc1cccc(Nc2ncnc3c2Cc2ccccc2N3)c1)c1cccc(F)c1 has an IC50 (K562 [1]) of 0.72 µM, an IC50 (A549 [2]) of 9.05 µM and an inhibition [3] of 24.5%.
For O=C(Nc1ccccc1)Nc1ccc(Nc2ncnc3c2Cc2ccccc2N3)cc1, the IC50 (K562 [1]) was 5.08 µM, the IC50 (A549 [2]) was 18 µM and the inhibition [3] was 32%.
COc1cccc(C(=O)Nc2ccc(Nc3ncnc4c3Cc3ccccc3N4)cc2)c1 showed an IC50 (K562 [1]) of 2.16 µM, an IC50 (A549 [2]) of 14.1 µM and an inhibition [3] of 35.4%.
For O=C(Nc1ccc(Nc2ncnc3c2Cc2ccccc2N3)cc1)Nc1cccc(C(F)(F)F)c1, the IC50 (K562 [1]) was 3.35 µM, the IC50 (A549 [2]) was 9.26 µM and the inhibition [3] was 35.4%.
COc1cccc(NC(=O)Nc2ccc(Nc3ncnc4c3Cc3ccccc3N4)cc2)c1 was tested, and the IC50 (K562 [1]) was 3.62 µM, the IC50 (A549 [2]) was 13.4 µM and the inhibition [3] was 24.9%.
In the case of O=C(Nc1ccc(Nc2ncnc3c2Cc2ccccc2N3)cc1)c1cccc(Cl)c1, the IC50 (K562 [1]) is reported as 0.41 µM, the IC50 (A549 [2]) is reported as 20.7 µM and the inhibition [3] is reported as 30.9%.
Cc1ccc(NC(=O)c2ccc(CN3CCN(C)CC3)cc2)cc1Nc1nccc(-c2cccnc2)n1 [IMATINIB] gave an IC50 (A549 [2]) of 4.56 µM.
Work on O=C(Nc1ccc(Nc2ncnc3c2Cc2ccccc2N3)cc1)c1cccc(C(F)(F)F)c1 yielded an inhibition [25] of 52.4%, an IC50 (K562 [1]) of 1.32 µM and an IC50 (A549 [2]) of 12.2 µM. The inhibition [3] was 95.4%.
O=C(Nc1cccc(Nc2ncnc3c2Cc2ccccc2N3)c1)c1cccc(Cl)c1 showed an IC50 (K562 [1]) of 1.21 µM, an IC50 (A549 [2]) of 12.3 µM and an inhibition [3] of 30.2%.
